Measured values published in ChEMBL document CHEMBL1147446, “Antagonists of human CCR5 receptor containing 4-(pyrazolyl)piperidine side chains. Part 3: SAR studies on the benzylpyrazole segment” (Bioorg Med Chem Lett, 2004).

Assays:
[1] = target: Sodium-dependent noradrenaline transporter (Homo sapiens) (UniProt P23975); experiment: Inhibitory activity against human adrenergic norepinephrine transporter at 10 uM
[2] = in vivo; conditions: rat
[3] = target: T1, Sodium-dependent dopamine transporter (Homo sapiens, UniProt Q01959); experiment: (§1) Inhibitory activity against human dopamine transporter at 10 uM
T1 sequence (Q01959 whole entry): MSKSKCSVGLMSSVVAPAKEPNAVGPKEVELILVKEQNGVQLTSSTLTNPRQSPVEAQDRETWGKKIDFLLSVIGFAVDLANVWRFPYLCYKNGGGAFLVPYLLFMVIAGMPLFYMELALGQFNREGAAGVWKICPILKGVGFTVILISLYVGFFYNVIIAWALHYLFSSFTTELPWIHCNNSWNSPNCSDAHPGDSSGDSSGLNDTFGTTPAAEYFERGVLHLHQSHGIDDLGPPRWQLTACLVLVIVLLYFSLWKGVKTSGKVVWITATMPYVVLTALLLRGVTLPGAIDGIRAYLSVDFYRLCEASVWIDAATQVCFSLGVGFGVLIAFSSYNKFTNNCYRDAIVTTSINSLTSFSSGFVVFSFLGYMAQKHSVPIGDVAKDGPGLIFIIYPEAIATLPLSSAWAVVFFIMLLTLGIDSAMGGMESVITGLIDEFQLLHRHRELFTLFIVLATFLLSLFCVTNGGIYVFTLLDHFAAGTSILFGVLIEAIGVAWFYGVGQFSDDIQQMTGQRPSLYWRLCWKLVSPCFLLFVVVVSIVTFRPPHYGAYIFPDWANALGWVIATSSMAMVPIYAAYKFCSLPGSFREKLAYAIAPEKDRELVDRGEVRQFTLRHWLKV

[4] = tested on: HeLa; experiment: Antiviral activities in a cell culture HIV-1 infectivity inhibition assay using HeLa cells plus 50% normal human serum; format: functional
[5] = target: T2, D(3) dopamine receptor (Homo sapiens, UniProt P35462); experiment: (§2) Inhibitory activity against human dopamine receptor D3 at 10 uM
T2 sequence (P35462 whole entry): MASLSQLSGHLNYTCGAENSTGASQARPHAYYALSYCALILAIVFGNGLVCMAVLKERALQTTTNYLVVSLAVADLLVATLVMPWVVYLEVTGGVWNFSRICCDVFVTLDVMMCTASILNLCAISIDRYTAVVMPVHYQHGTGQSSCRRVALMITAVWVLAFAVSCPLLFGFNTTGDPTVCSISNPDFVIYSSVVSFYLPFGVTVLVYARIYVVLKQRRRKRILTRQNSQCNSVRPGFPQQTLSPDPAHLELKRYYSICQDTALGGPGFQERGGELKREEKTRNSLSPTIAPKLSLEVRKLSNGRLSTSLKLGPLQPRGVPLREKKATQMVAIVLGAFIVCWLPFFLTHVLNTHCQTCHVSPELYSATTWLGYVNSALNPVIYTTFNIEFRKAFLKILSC

[6] = target: L-type calcium channel, benzothiazepine site (Rattus norvegicus, UniProt P22002+P27732+Q02485); experiment: Inhibition of binding to rat L-type Calcium channel benzothiazepine site at 10 uM; format: functional
[7] = species on record: Rattus norvegicus; experiment: (§3) Inhibitory activity against rat Na+ channel site 2 at 10 uM
[8] = In vitro antiviral activity using peripheral blood mononuclear cell (PBMC) HIV-1 spread assay in presence of 50% normal human serum; format: functional
[9] = tested on: Canis familiaris; experiment: […] AUCN in dog ( (dosed as a mixture of five compounds at 0.5 mpk each via iv only); format: ADME, organism-based, Canis lupus familiaris; conditions: in vivo
[10] = Half life in dog (dosed as a mixture of five compounds at 0.5 mpk each via iv only); format: ADME, organism-based, Canis lupus familiaris; conditions: in vivo
In short: (§4)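 Dogs received a five-compound cassette by iv only, 0.5 mpk of each compound.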

[11] = tested on: HeLa; experiment: Antiviral activities in a cell culture HIV-1 infectivity inhibition assay using HeLa cells; format: functional; conditions: Homo sapiens
[12] = target: C-C chemokine receptor type 5 (Homo sapiens, UniProt P51681); experiment: Inhibitory concentration for displacement of [125I]-MIP-1 alpha from recombinant human CC chemokine receptor 5 (CCR5) expressed in CHO cell; format: cell-based
C-C chemokine receptor type 5, sequence (P51681 whole entry): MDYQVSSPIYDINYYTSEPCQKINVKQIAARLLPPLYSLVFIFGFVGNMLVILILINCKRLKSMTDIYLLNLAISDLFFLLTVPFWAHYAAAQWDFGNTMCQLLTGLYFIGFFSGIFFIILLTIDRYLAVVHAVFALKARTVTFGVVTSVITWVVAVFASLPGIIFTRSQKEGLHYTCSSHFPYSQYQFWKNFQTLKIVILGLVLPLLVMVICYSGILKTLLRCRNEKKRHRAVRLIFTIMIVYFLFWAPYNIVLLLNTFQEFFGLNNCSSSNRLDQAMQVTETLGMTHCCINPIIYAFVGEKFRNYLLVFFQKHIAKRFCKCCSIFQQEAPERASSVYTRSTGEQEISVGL
In short: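 Competitive binding to CCR5 on CHO cell membranes, read as displacement of [125I]-labeled MIP-1α. IC50 values are means of triplicate determinations. Standard errors were normally <15% within an assay. Assay-to-assay variation was within ±2-fold, judged from a standard compound.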

[13] = in vivo; conditions: rat, plasma
[14] = in vivo; conditions: rat; remark: listed apart in the source
[15] = Plasma clearance in dog (dosed as a mixture of five compounds at 0.5 mpk each via iv only); format: ADME, organism-based, Canis lupus familiaris; conditions: read-out: Clp; in short: as §4
[16] = as §3
[17] = In vitro antiviral activity using peripheral blood mononuclear cell (PBMC) HIV-1 spread assay; format: functional; conditions: Homo sapiens
[18] = target: T2, D(3) dopamine receptor; experiment: as §2; remark: listed apart in the source
[19] = target: T1, Sodium-dependent dopamine transporter; experiment: as §1; remark: listed apart in the source
[20] = target: Voltage-gated inwardly rectifying potassium channel KCNH2 (Homo sapiens, UniProt Q12809); experiment: Binding affinity against hERG Voltage-gated potassium channel subunit Kv11.1
Voltage-gated inwardly rectifying potassium channel KCNH2, sequence (Q12809 whole entry): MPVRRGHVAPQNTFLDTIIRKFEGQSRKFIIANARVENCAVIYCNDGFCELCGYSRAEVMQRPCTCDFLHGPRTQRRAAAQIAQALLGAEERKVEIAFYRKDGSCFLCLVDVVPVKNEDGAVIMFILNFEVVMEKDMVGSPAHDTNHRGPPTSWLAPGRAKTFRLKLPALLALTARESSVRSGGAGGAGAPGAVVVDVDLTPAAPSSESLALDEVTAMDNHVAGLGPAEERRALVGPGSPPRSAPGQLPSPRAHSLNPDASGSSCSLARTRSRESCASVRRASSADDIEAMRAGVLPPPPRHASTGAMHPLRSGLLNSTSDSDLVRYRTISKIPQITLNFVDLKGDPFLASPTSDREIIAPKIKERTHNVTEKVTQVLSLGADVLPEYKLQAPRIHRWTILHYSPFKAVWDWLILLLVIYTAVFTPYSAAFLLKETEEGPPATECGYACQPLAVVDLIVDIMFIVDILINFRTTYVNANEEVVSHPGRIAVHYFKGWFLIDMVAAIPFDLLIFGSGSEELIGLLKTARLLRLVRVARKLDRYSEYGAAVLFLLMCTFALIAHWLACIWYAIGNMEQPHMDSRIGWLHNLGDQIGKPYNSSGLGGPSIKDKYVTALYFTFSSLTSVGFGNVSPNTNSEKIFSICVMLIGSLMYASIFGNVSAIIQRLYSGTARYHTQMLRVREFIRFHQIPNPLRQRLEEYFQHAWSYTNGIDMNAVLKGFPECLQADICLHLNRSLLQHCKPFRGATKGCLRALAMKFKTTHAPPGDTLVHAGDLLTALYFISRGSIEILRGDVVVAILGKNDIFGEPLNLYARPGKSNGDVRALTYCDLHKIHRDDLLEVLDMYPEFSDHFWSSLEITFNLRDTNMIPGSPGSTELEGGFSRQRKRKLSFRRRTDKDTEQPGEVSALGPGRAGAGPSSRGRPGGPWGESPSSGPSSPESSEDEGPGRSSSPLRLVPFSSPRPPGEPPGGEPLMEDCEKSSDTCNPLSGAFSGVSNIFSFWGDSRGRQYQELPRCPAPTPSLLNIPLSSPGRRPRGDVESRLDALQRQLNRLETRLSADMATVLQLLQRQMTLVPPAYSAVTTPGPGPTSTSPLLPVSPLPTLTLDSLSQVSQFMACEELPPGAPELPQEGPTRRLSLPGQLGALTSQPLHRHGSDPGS

[21] = tested on: Canis familiaris; experiment: […] AUCN in dog (dosed as a mixture of five compounds at 0.5 mpk each via iv only); format: ADME, organism-based, Canis lupus familiaris; conditions: in vivo

Sodium-dependent noradrenaline transporter (Homo sapiens), sequence (P23975 whole entry): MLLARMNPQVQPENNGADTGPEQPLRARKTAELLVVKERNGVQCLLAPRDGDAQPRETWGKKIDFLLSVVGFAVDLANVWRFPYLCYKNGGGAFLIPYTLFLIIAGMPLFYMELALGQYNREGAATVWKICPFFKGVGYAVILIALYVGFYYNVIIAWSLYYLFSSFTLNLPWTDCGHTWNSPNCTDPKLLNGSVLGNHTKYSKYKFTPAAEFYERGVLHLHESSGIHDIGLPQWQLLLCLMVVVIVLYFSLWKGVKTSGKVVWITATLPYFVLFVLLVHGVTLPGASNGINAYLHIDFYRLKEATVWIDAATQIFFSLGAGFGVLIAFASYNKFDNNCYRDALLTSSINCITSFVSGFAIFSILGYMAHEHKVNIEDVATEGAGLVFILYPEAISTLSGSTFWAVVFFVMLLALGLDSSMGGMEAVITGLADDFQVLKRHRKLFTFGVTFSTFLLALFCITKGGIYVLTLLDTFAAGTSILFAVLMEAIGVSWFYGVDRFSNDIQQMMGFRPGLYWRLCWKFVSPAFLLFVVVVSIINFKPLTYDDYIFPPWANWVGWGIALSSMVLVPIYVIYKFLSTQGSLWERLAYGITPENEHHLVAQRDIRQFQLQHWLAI

Compound | inhibition [1] [%] | half-life [2] [h] | IC90 [4] [nM] | inhibition at 10 µM [6] [%] | IC90 [11] [nM] | IC50 [12] [nM] | clearance [13] [mL/min/kg] | bioavailability [14] [%] | further results
CCn1nc(Cc2ccccc2)cc1C1CCN(C[C@H]2CN([C@@H](C(=O)O)C(C)C)C[C@@H]2c2cccc(F)c2)CC1 | 21 | 1.4 | 300 | -3 |  |  |  |  | inhibition [3]: 15%; inhibition [5]: 45%; inhibition [7]: 32%
CCn1nc(Cc2ccc(OC)c(OC)c2)cc1C1CCN(C[C@H]2CN([C@@H](C(=O)O)C(C)(C)C)C[C@@H]2c2cccc(F)c2)CC1 | 3 | 1.1 | 11 | -8 | < 0.14 | 1.2 | 2.1 | 33 | IC95 [8]: 31 nM; AUC N [9]: 1.9 uM hr dose-1; half-life [10]: 2.1 h; inhibition [3]: 9%; inhibition [5]: 44%; clearance [15]: 14 mL/min/kg; IC50 [16]: 3200 nM; IC95 [17]: 1.6 nM
CC[C@H](C)[C@H](C(=O)O)N1C[C@H](CN2CCC(c3cc(Cc4ccc(OC(F)(F)F)cc4)nn3CC)CC2)[C@@H](c2cccc(F)c2)C1 | 42 | 2.3 | 33 | 46 | 0.4 | 1.1 | 8.8 | 41 | IC95 [8]: 20 nM; AUC N [9]: 6.8 uM hr dose-1; half-life [10]: 3.1 h; IC50 [18]: 2700 nM; IC50 [19]: 3600 nM; clearance [15]: 3.8 mL/min/kg; IC50 [16]: 1200 nM; IC95 [17]: 2.5 nM
CC[C@H](C)[C@H](C(=O)O)N1C[C@H](CN2CCC(c3cc(Cc4ccc(OC)c(OC)c4)nn3CC)CC2)[C@@H](c2cccc(F)c2)C1 | 15 |  | 33 | 36 | 0.4 | 1.5 |  |  | inhibition [3]: -4%; inhibition [5]: 35%; IC50 [16]: 7200 nM
CCn1nc(Cc2ccc(S(C)(=O)=O)cc2)cc1C1CCN(C[C@H]2CN([C@@H](C(=O)O)C(C)(C)C)C[C@@H]2c2cccc(F)c2)CC1 | 13 |  | 11 | 15 | < 0.14 | 1.6 |  |  | IC95 [8]: 8.1 nM; AUC N [9]: 0.24 uM hr dose-1; half-life [10]: 0.55 h; inhibition [3]: 36%; inhibition [5]: 39%; clearance [15]: 108 mL/min/kg; IC95 [17]: 6.2 nM; inhibition [7]: 7%
CCn1nc(Cc2ccc(-c3ccccc3)cc2)cc1C1CCN(C[C@H]2CN([C@@H](C(=O)O)C3CCCCC3)C[C@@H]2c2cccc(F)c2)CC1 |  | 1.3 | 11 |  | 0.4 | 0.3 | 5.3 | 18 | Ki [20]: 400 nM
CCn1nc(Cc2ccc(OC(C)(C)C)cc2)cc1C1CCN(C[C@H]2CN([C@@H](C(=O)O)C3CCCCC3)C[C@@H]2c2cccc(F)c2)CC1 |  | 1 | 11 |  | < 0.14 | 0.5 | 27 | 19 | 
CCn1nc(Cc2ccc(-c3ccccc3)cc2)cc1C1CCN(C[C@H]2CN([C@@H](C(=O)O)C(C)(C)C)C[C@@H]2c2cccc(F)c2)CC1 |  | 8.9 | 100 |  | 1.2 | 0.6 | 0.23 | 33 | 
CC[C@H](C)[C@H](C(=O)O)N1C[C@H](CN2CCC(c3cc(Cc4ccc(OC5CCC5)cc4)nn3CC)CC2)[C@@H](c2cccc(F)c2)C1 |  | 1.2 | 11 |  | < 0.14 | 1.3 | 2.7 | 68 | 
CCOc1ccc(Cc2cc(C3CCN(C[C@H]4CN([C@@H](C(=O)O)C(C)(C)C)C[C@@H]4c4cccc(F)c4)CC3)n(CC)n2)cc1 |  | 1.4 | 33 |  | 0.4 | 0.9 | 1.7 | 68 | AUC N [9]: 2.3 uM hr dose-1; half-life [10]: 1.8 h; clearance [15]: 13 mL/min/kg
CCn1nc(Cc2ccc(OC3CCC3)cc2)cc1C1CCN(C[C@H]2CN([C@@H](C(=O)O)C(C)(C)C)C[C@@H]2c2cccc(F)c2)CC1 |  | 3.5 | 33 |  | 0.4 | 0.7 | 0.62 | 65 | 
CC[C@H](C)[C@H](C(=O)O)N1C[C@H](CN2CCC(c3cc(Cc4ccc(OC(C)(C)C)cc4)nn3CC)CC2)[C@@H](c2cccc(F)c2)C1 |  | 1.1 | 11 |  | < 0.14 | 1.3 | 4 | 76 | 
CC[C@H](C)[C@H](C(=O)O)N1C[C@H](CN2CCC(c3cc(Cc4ccc(OC5CC5)cc4)nn3CC)CC2)[C@@H](c2cccc(F)c2)C1 |  | 1 | 11 |  | < 0.14 | 0.3 | 1.9 | 36 | 
CCn1nc(Cc2cccc(F)c2)cc1C1CCN(C[C@H]2CN([C@@H](C(=O)O)C(C)C)C[C@@H]2c2cccc(F)c2)CC1 |  | 0.8 | 300 |  | 11 | 1.3 | 3.9 | 40 | 
CC[C@H](C)[C@H](C(=O)O)N1C[C@H](CN2CCC(c3cc(Cc4ccccc4)nn3CC)CC2)[C@@H](c2cccc(F)c2)C1 |  | 0.54 | 100 |  |  |  |  | 13 | Ki [20]: 30000 nM
CCn1nc(Cc2ccc(-c3ccccc3)cc2)cc1C1CCN(C[C@H]2CN([C@@H](C(=O)O)C(C)C)C[C@@H]2c2cccc(F)c2)CC1 |  | 5.7 | 100 |  | < 0.14 | 0.3 | 0.32 | 26 | 
CC[C@@H](C)[C@H](C(=O)O)N1C[C@H](CN2CCC(c3cc(Cc4ccc(OC(C)(C)C)cc4)nn3CC)CC2)[C@@H](c2cccc(F)c2)C1 |  | 2.7 | 3.7 |  | < 0.14 | 1.6 | 0.97 | 23 | 
CCn1nc(Cc2ccc(C(F)(F)F)cc2)cc1C1CCN(C[C@H]2CN([C@@H](C(=O)O)C(C)(C)C)C[C@@H]2c2cccc(F)c2)CC1 |  |  | 33 |  | 0.4 | 0.3 |  |  | AUC N [21]: 4.9 uM hr dose-1; half-life [10]: 2.8 h; clearance [15]: 5.5 mL/min/kg
CCOc1ccc(Cc2cc(C3CCN(C[C@H]4CN([C@@H](C(=O)O)[C@@H](C)CC)C[C@@H]4c4cccc(F)c4)CC3)n(CC)n2)cc1 |  | 0.98 | 33 |  | < 0.14 | 0.6 | 4.4 | 5.9 | 
CCn1nc(Cc2ccc(C#N)cc2)cc1C1CCN(C[C@H]2CN([C@@H](C(=O)O)C(C)(C)C)C[C@@H]2c2cccc(F)c2)CC1 | 23 |  | 3.7 | 1 | < 0.14 | 1.3 |  |  | inhibition [3]: 17%; IC50 [18]: 4000 nM; inhibition [7]: 44%
